TCR CD3 inh: blocks the human TCR-CD3 interaction; 360,000 tested, 0.37% active; TAMRA-labeled TCR probe fluorescence, biochemical; AID 651800; inhibition, % at 9.4 µM; in the data active means inhibition above about 19%;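 further: recombinant mutant TCR 2C K166C tagged with TAMRA read by polarization; 0% = receptor in buffer alone and 100% = receptor with positive control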
ASAP1 GAP inh: inhibitors of human ASAP1 ArfGAP activity | ASAP1-stimulated ARF1 GTP hydrolysis, GDP FP detection | inhibition, % at 16.5 µM | 360,000 tested, 0.19% active; in the data active means inhibition above about 25%;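 further: 0% = vehicle with enzyme and substrate and 100% = no enzyme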
LEDGF integ inh: blocks HIV-1 LEDGF/p75-dependent DNA integration | AID 743269 | TR-FRET IN-LEDGF/p75 DNA integration, Eu/Cy5 | 370,000 tested, 0.64% active | inhibition, % at 3.7 µM;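 active means inhibition above the screen-wide mean plus 3 SD, cut at about 13% in these data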;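 further: signal is the Cy5 over europium emission ratio at 671 and 618 nm; 0% = plate median of compound wells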
UHRF1 MBD2 ctr: human UHRF1 methylated DNA binding inhibitors; Q96T88; UHRF1 binding to methylated oligo, TR-FRET; inhibition, % at 4.4 µM; 370,000 tested, 0.75% active; AID 687016; in the data active means inhibition above about 21%;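 further: UHRF1 SRA domain binding a hemimethylated CpG hairpin DNA probe; 0% = median of test compound wells and 100% = reference inhibitor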
Target sequence (Q96T88 whole entry, looked up, the tested form may be a part): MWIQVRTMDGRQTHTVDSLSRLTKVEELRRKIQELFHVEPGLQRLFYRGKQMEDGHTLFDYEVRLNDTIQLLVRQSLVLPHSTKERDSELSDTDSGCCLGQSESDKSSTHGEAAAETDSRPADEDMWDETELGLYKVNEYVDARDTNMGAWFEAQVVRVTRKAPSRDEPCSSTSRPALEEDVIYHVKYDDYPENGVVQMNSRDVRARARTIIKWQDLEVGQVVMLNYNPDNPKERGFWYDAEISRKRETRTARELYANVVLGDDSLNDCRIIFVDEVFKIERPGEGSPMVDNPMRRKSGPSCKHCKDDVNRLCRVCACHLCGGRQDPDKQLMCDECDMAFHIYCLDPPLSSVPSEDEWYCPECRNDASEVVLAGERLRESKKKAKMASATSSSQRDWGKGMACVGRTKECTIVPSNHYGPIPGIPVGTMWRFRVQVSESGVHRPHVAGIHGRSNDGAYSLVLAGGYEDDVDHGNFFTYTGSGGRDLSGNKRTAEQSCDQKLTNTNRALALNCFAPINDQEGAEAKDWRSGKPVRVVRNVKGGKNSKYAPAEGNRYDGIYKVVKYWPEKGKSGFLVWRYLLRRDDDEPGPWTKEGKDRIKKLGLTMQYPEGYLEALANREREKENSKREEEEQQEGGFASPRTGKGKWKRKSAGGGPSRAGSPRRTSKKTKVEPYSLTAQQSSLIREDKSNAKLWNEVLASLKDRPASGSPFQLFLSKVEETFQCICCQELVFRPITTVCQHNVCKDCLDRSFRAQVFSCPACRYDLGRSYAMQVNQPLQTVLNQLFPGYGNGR
MBD2 inh: MBD2-methylated oligo binding inhibition. Q9UBB5. TR-FRET, MBD2 binding to methylated oligonucleotide. inhibition, % at 4.4 µM. 370,000 tested, 0.31% active; in the data active means inhibition above about 13%
ARFGAP1 inhibitor: inhibits rat ARF GTPase activating protein 1; Arfgap1-stimulated ARF1 GTP hydrolysis, GDP FP detection; Q62848; inhibition, % at 16.5 µM; 360,000 tested, 0.26% active;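 active means inhibition above a per-plate limit, mean inhibition of low control wells plus 3 SD, cut at about 25% in these data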;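 further: 0% = DMSO wells with enzyme and 100% = wells lacking Arfgap1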
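System: truncated rat Arfgap1 GAP domain / Medium: HEPES-based buffer, pH 7.5 / Also added: N-terminally truncated human ARF1-GTP substrate / Incubation: enzyme reaction 120 min at 25 °C after 20 min preincubation / Measured by: FP of antibody-bound GDP Alexa 633 tracer, ex 620/em 688 nm / Replicates: singlicate, each compound tested once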
The depositor's hits bear a star; . = no result shown. In the library only some 2% were active in any assay of this set; here they are far more common.

SMILES | TCR CD3 inh | ASAP1 GAP inh | LEDGF integ inh | UHRF1 MBD2 ctr | MBD2 inh | ARFGAP1 inhibitor
C[C@@H]1CN([C@H](C)CO)S(=O)(=O)c2ccc(Br)cc2O[C@@H]1CN(C)Cc1ccc(C(=O)O)cc1 | 6 | -2 | 0 | -3 | -1 | 5
Cc1[nH]n(-c2ccccc2)c(=O)c1C(=O)c1ccccc1 | -6 | -14 | -1 | -7 | 0 | 8
CCCCCNC(=O)C(c1ccc(C(F)(F)F)cc1)n1c(=O)c(-c2ccco2)nc2ccccc21 (configuration not stated) | -4 | -2 | 10 | 21* | 8 | 24
NNC(=O)C1CC1(c1ccccc1)c1ccccc1 (configuration not stated) | -2 | -2 | -3 | 23* | 5 | 8
COc1ccc(Cl)cc1NC(=O)CSc1nnc(CNC(=O)c2ccco2)o1 | 1 | -10 | -4 | 22* | 0 | 6
Cc1nn(CC(=O)O)c(C)c1N | 3 | -9 | 8 | 30* | 8 | 0
O=C1CC(c2ccccc2)CC(=O)C1=CN1CCCC1 (configuration not stated) | -4 | -10 | -2 | 68* | 2 | -11
Brc1ccc(-c2nc(-c3ccccc3)no2)o1 | 2 | -12 | 0 | 3 | 4 | -9
COc1ccc(-c2nc3c(Cl)cc(C(F)(F)F)cn3c2Cc2cccc(F)c2)cc1OC | 5 | 8 | -1 | 25* | 3 | -3
COc1cc2c(C#N)c(N3CCOCC3)nc(N)c2c(N)n1 | -9 | -5 | 2 | -11 | -1 | 3
COc1[nH]c(/N=C/c2ccccc2)c(C#N)c1C#N | 135* | -1 | 2 | -6 | -11 | 11
CCN(CC(=O)Nc1cccc(S(=O)(=O)N2CCOCC2)c1)Cc1ccccc1 | 4 | -1 | -3 | 1 | -3 | -11
O=C(COC(=O)c1cc(=O)[nH]c2ccccc12)NC1CCCC1 | 9 | 2 | 0 | 30* | 6 | 7
CCOc1ccc(Cl)cc1S(=O)(=O)N1CCC(C(=O)NCC2CCCO2)CC1 (configuration not stated) | 7 | 4 | 2 | 2 | -4 | -9
O=C(Cn1cnc(S(=O)(=O)N2CCOCC2)c1)Nc1ccc(OC(F)(F)F)cc1 | 3 | 2 | -5 | 0 | 1 | -10
Cc1[nH]c(=O)[nH]c(=O)c1S(=O)(=O)NCCc1ccc(S(N)(=O)=O)cc1 | 3 | 8 | 0 | 21* | 5 | -3
CCSc1nccc(-c2nn(-c3ccc(C)cc3)ccc2=O)n1 | 1 | 3 | 3 | 5 | 3 | 11
O=C(CCN1C(=O)c2ccccc2C1=O)N1CCN(Cc2ccccc2)CC1 | 1 | -9 | -1 | 0 | 4 | 9
CCCN(CCC)S(=O)(=O)c1ccc(C)cc1 | -2 | -4 | 5 | -2 | 0 | 4
CCOC(=O)C1=NOC(C(=O)NC2CCCC2)(C(=O)c2ccc(OC)cc2)C1 (configuration not stated) | . | . | 2 | 2 | 1 | .
O=C(NCCCn1ccnc1)c1sc2cc([N+](=O)[O-])ccc2c1Cl | -7 | 0 | 2 | -7 | -2 | 13
CC1CCN(S(=O)(=O)c2ccc(C(=O)N3CCCC3C(=O)O)cc2)CC1 (configuration not stated) | 3 | -6 | 4 | 57* | 3 | 7
Nc1cc2nsnc2cc1Br | 2 | -6 | 48* | 4 | 3 | 22
COc1ccc(NC(=O)Nc2nnc([C@H]3C[C@H](O)[C@@H](CO)O3)s2)cc1 | 3 | -16 | 8 | 0 | 1 | -10
Cn1c(SCC(=O)Nc2ccc(C(=O)O)cc2)nnc1-c1ccccn1 | . | . | -2 | -2 | 5 | .
SMILES | TCR CD3 inh | ASAP1 GAP inh | LEDGF integ inh | UHRF1 MBD2 ctr | MBD2 inh | ARFGAP1 inhibitor
Cc1nnc(SCC(=O)NC(=O)NCc2ccco2)s1 | -5 | -1 | 4 | 30* | -1 | 6
CCC(=O)NCc1csc(-c2cccs2)n1 | 3 | 0 | -4 | 0 | -2 | 3
CSCCC1NC(=O)N(C(C)C(=O)Nc2cc(Cl)cc(Cl)c2)C1=O (configuration not stated) | -2 | 8 | -3 | 24* | 6 | 5
COCCN1CC(C(=O)NCc2ncccc2C)CCC1=O (configuration not stated) | 1 | -9 | -5 | 1 | -3 | 7
COC(=O)[C@]12C[C@H](CC(=O)NCCCN3CCCC3=O)C(=O)N(Cc3ccco3)C1=C[C@H](C1CCCC1)O[C@@H]2C | . | . | -1 | 0 | 0 | .
COc1cccc(/C=N/NC(=O)c2ccc(N(C)S(=O)(=O)c3ccccc3)cc2)c1OC | -1 | -6 | -6 | 1 | 1 | 9
